Experimental findings from ChEMBL document CHEMBL3865830, “Multifunctional diamine AGE/ALE inhibitors with potential therapeutical properties against Alzheimer's disease” (Eur J Med Chem, 2016) are described below.

Data set [1] is described as follows: Reactive carbonyl species trapping activity of compound assessed as MGO adduct formation at 10 mM preincubated for 24 hrs with MGO measured after 24 hrs by LCMS analysis. In kind it is physicochemical. As to conditions: 10000 µM.
Data set [2] can be described thus: Reactive carbonyl species trapping activity of compound assessed as MGO adduct formation at 10 mM preincubated for 24 hrs with MGO measured after 15 mins by LCMS analysis. Type of data set: physicochemical. The note with it: 0.25 h, 10000 µM.
Data set [3] is described as follows: Reactive carbonyl species trapping activity of compound assessed as MDA adduct formation at 10 mM preincubated for 24 hrs with MDA measured after 1 hr by LCMS analysis. Type of data set: physicochemical. The note with it: 10000 µM.
The nature of data set [4]: Antioxidant activity assessed as inhibition of AAPH-induced peroxyl radical generation measured as trolox equivalent at 10 uM preincubated for 30 mins followed by AAPH addition measured evey 60 secs for 60 cycles by ORAC-FL assay. In kind it is functional. As to conditions: in the assay text read “90 secs” for “60 secs”. In outline:
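Fluorescein (12 nM) preincubated with compound (1-20 µM) or Trolox standard (1-50 µM) in D-PBS, at least 30 min at 37 °C. Reaction started with AAPH (30 mM). Fluorescence (ex 485/em 520 nm) read every 90 s for 60 cycles. Net AUC is converted to Trolox equivalents via the Trolox calibration line. Values are reported at 10 µM, from at least three independent experiments in triplicate.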

Data set [5] is described as follows: Metal chelating activity of compound assessed as compound-Cu2+ complex formation at 200 uM after 10 mins in presence of CuSO4.5H2O by complexometric indicator murexide based UV-Vis spectrophotometric analysis. In kind it is physicochemical. In outline: (§1)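 Compound (0.02-2 mM) incubated with CuSO4 (120 µM) for 10 min at rt, in 10 mM hexamine/HCl with 10 mM KCl (pH 5.0), or in buffer/MeOH 75:25 for poorly soluble compounds. Murexide added, 1 min more. The A485/A520 ratio gives free Cu2+ from a CuSO4 calibration curve (0-125 µM). % chelation is taken by difference from the no-compound control; triplicates.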

The species named for another data set is Rattus norvegicus. Put plainly: Cytotoxicity against rat […] PC12 cells assessed as reduction in cell viability at 10 to 100 uM after 24 hrs by WST8-based CCK8 assay. In kind it is toxicity. As to conditions: pc-12, 24 h. In outline: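 PC12 Adh cells (rat pheochromocytoma-derived) grown in F-12K with 2.5% FBS, 15% horse serum and pen/strep at 37 °C, 5% CO2. Seeded at 5×10^3 cells/well; treated at 80% confluency with 10 or 100 µM for 24 h. 10% DMSO served as positive cytotoxicity control. CCK-8 added for 1 h at 37 °C, absorbance read at 450 nm. Viability given as % of untreated cells; at least three experiments in triplicate.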
Background: Tetrazolium assays rely on reduction of a dye to a coloured formazan, in cell work by metabolically active cells.

The nature of data set [6]: Reactive carbonyl species trapping activity of compound assessed as MGO adduct formation at 10 mM preincubated for 24 hrs with MGO measured after 0.25 hrs by LCMS analysis. The note with it: 10000 µM. In kind it is physicochemical.
The nature of data set [7]: Reactive carbonyl species trapping activity of compound assessed as MGO adduct formation at 10 mM preincubated for 24 hrs with MGO measured after 0.5 hrs by LCMS analysis. In kind it is physicochemical. The note with it: 10000 µM.
A short description of data set [8]: Reactive carbonyl species trapping activity of compound assessed as MGO adduct formation at 10 mM preincubated for 24 hrs with MGO measured after 1 hr by LCMS analysis. Type of data set: physicochemical. As to conditions: 10000 µM.
Data set [9] in a line: Reactive carbonyl species trapping activity of compound assessed as MGO adduct formation at 10 mM preincubated for 24 hrs with MGO measured after 5 hrs by LCMS analysis. In kind it is physicochemical. As to conditions: 10000 µM.
Data set [10] is described as follows: Reactive carbonyl species trapping activity of compound assessed as MDA adduct formation at 10 mM preincubated for 24 hrs with MDA measured after 0.25 hrs by LCMS analysis. In kind it is physicochemical. As to conditions: 10000 µM.
The nature of data set [11]: Reactive carbonyl species trapping activity of compound assessed as MDA adduct formation at 10 mM preincubated for 24 hrs with MDA measured after 5 hrs by LCMS analysis. The note with it: 10000 µM. Type of data set: physicochemical.
Data set [12] in a line: Reactive carbonyl species trapping activity of compound assessed as MDA adduct formation at 10 mM preincubated for 24 hrs with MDA measured after 24 hrs by LCMS analysis. Type of data set: physicochemical. As to conditions: 10000 µM.
Data set [13] can be described thus: Metal chelating activity of compound assessed as compound-Cu2+ complex formation at 0.02 mM after 10 mins in presence of CuSO4.5H2O by complexometric indicator murexide based UV-Vis spectrophotometric analysis. As to conditions: 20 µM. Type of data set: physicochemical. In short, it runs like this: as §1
Data set [14] is described as follows: Metal chelating activity of compound assessed as compound-Cu2+ complex formation at 0.05 mM after 10 mins in presence of CuSO4.5H2O by complexometric indicator murexide based UV-Vis spectrophotometric analysis. Type of data set: physicochemical. As to conditions: 50 µM. In outline: as §1
The nature of data set [15]: Metal chelating activity of compound assessed as compound-Cu2+ complex formation at 0.08 mM after 10 mins in presence of CuSO4.5H2O by complexometric indicator murexide based UV-Vis spectrophotometric analysis. In kind it is physicochemical. The note with it: 80 µM. In outline:
as §1

Data set [16] is described as follows: Metal chelating activity of compound assessed as compound-Cu2+ complex formation at 0.1 mM after 10 mins in presence of CuSO4.5H2O by complexometric indicator murexide based UV-Vis spectrophotometric analysis. In kind it is physicochemical. As to conditions: 100 µM. In outline: as §1
Data set [17] in a line: Metal chelating activity of compound assessed as compound-Cu2+ complex formation at 0.5 mM after 10 mins in presence of CuSO4.5H2O by complexometric indicator murexide based UV-Vis spectrophotometric analysis. Type of data set: physicochemical. As to conditions: 500 µM. In short, it runs like this: as §1
Data set [18] is described as follows: Metal chelating activity of compound assessed as compound-Cu2+ complex formation at 1 mM after 10 mins in presence of CuSO4.5H2O by complexometric indicator murexide based UV-Vis spectrophotometric analysis. Type of data set: physicochemical. The note with it: 1000 µM. In short, it runs like this: as §1
Data set [19] in a line: Metal chelating activity of compound assessed as compound-Cu2+ complex formation at 2 mM after 10 mins in presence of CuSO4.5H2O by complexometric indicator murexide based UV-Vis spectrophotometric analysis. In kind it is physicochemical. The note with it: 2000 µM. In short, it runs like this:
as §1

Data set [20] can be described thus: Reactive carbonyl species trapping activity of compound assessed as MDA adduct formation at 10 mM preincubated for 24 hrs with MDA measured after 0.5 hrs by LCMS analysis. In kind it is physicochemical. As to conditions: 10000 µM.

With `Cl.Cl.NCC(N)CC(=O)N1CCN(C(=O)CCn2cccc(O)c2=O)CC1` (centres undefined), the Activity is 99% in [1]; 99% in [2]; 87% in data set [3]; 50.25% in data set [5]; “Toxic” in the data set filed under Rattus norvegicus; 99% in data set [6]. The Activity in [7] is recorded as 97%; in data set [8] it was 99%; in data set [9], 99%; in data set [10], 75%; in data set [11], 92%; in data set [12], 91%. For the same molecule, the Activity in data set [13] is 10.33%; in data set [14], 18.5%; in [15], 27.53%; in data set [16] it was 30.74%; in data set [17], 68.5%; in data set [18], 75.14%. Moreover, the Activity in data set [19] came to 78.98%. Besides, the Activity (umolequiv/umol) in [4] worked out at 0.58.

`NCCC(=O)N[C@@H](Cc1c[nH]cn1)C(=O)O`: the Activity (umolequiv/umol) in [4] was 0.08.

For the molecule `CCCCN1CCN(C(=O)C(N)CN)CC1.Cl.Cl` (centres undefined), the Activity in data set [1] stood at 100%; in data set [2], 59%; in [5], 27.68%; in data set [6], 59%; in [8], 70%; in [9], 93%. Further, the Activity is 62% in [10]; 65% in data set [20]; 77% in data set [11]; 62% in [12]; 3.22% in [13]; 10.28% in [14]. Further, the Activity in data set [15] is 14.87%; in [16] it was 16.55%; in data set [17], 43.56%; in data set [18], 53.27%; in data set [19], 62.53%.

For the molecule `Cl.Cl.NCC(N)CCCCNC(=O)c1cc(O)c(O)c(O)c1` (centres undefined), the Activity in data set [1] is listed as 95%; in data set [2], 90%; in data set [3] it was 84%; in data set [5], 87.39%; in the data set filed under Rattus norvegicus, “Non-Toxic”; in data set [6], 90%. In addition, the Activity in data set [8] was determined as 93%; in data set [9], 89%; in [20] it was 80%; in data set [11], 87%; in data set [12], 81%; in [13], 14.24%. Moreover, the Activity in data set [14] worked out at 31.34%; in [15], 50.28%; in data set [16], 61.98%; in [17] it was 93.72%; in [18] it was 93.82%; in [19] it was 88.48%. Further, in [4], the Activity (umolequiv/umol) turned out to be 2.59.

Consider `Cc1c(C)c2c(c(C)c1O)CCC(C)(C(=O)O)O2` (centres undefined), for which the Activity (umolequiv/umol) in data set [4] turned out to be 1.

As to `Cl.Cl.NCC(N)CCCCNC(=O)CCn1cccc(O)c1=O` (centres undefined), the Activity is listed as 100% in data set [1]; 98% in data set [2]; 69% in [3]; 62.77% in data set [5]; “Non-Toxic” in the data set filed under Rattus norvegicus; 98% in data set [6]. Besides, the Activity in [7] came to 96%; in data set [9], 99%; in data set [10], 65%; in data set [11], 73%; in data set [12] it was 95%; in data set [13] it was 12.05%. In addition, the Activity in data set [14] is given as 24.51%; in data set [15], 34.87%; in data set [16], 41.17%; in data set [17] it was 81.17%; in data set [18] it was 85.56%; in [19] it was 87.04%. In addition, in [4], the Activity (umolequiv/umol) worked out at 1.21.

In the case of `NCCC(=O)N[C@@H](Cc1cnc[nH]1)C(=O)O` [CARNOSINE], the Activity in data set [1] is recorded as 59%; in [2] it was 46%; in data set [3], 40%; in data set [5] it was 1.53%; in data set [6], 46%; in data set [7], 51%. Further, the Activity stood at 58% in data set [9]; 23% in data set [10]; 32% in data set [20]; 38% in data set [11]; 66% in data set [12]; 0.73% in [13]. Moreover, the Activity is reported as 0% in [14]; 0.38% in data set [15]; 0.72% in [16]; 5.39% in [17]; 16.92% in [18]; 41.7% in data set [19].

Regarding `Cl.Cl.NCC(N)CCCCNC(=O)CCn1cccc(OCc2ccccc2)c1=O` (centres undefined), the Activity in data set [5] is recorded as 33.91%; in data set [13], 6.59%; in [14], 12.05%; in data set [15], 19.27%; in data set [16] it was 21.41%; in data set [17], 51.43%. Moreover, the Activity in data set [18] came to 61.48%; in [19], 67.84%.

On to `NCCN` [ETHYLENEDIAMINE], for which the Activity worked out at 100% in [5]; 18.81% in [13]; 44.49% in data set [14]; 64.61% in data set [15]; 69.82% in data set [16]; 100% in [17]. Further, the Activity in data set [18] and in data set [19] was 100% in each case.

Regarding `COc1cc(/C=C/C(=O)N2CCN(C(=O)CCC(N)CN)CC2)ccc1O.Cl.Cl` (centres undefined), in [4], the Activity (umolequiv/umol) was found to be 2.05. The Activity in [5] was 45.61%; in the data set filed under Rattus norvegicus it was “Non-Toxic”; in data set [13] it was 3.3%; in data set [14], 14.92%; in data set [15], 22.44%; in [16], 28.75%. In addition, the Activity in data set [17] came to 61.66%; in data set [18], 71.51%; in data set [19], 81.81%.

As for `CC(C)(C)OC(=O)NCC(CCCCNC(=O)CCn1cccc(O)c1=O)NC(=O)OC(C)(C)C.Cl.Cl` (centres undefined), the Activity in data set [5] is reported as 54.61%; in data set [13], 11.08%; in data set [14] it was 19.87%; in [15], 30.19%; in data set [16], 34.48%; in data set [17] it was 76.54%. Also, the Activity in data set [18] is listed as 89.96%; in [19], 94.72%.
